Converted amounts (≈) assume the structure as drawn.
Assays:
[1] = biological target: T1, Enoyl-[acyl-carrier-protein] reductase [NADPH] FabI (Staphylococcus aureus, UniProt Q6GI75); test: Evaluated for inhibition of enoyl acyl carrier protein reductase (FabI) in Staphylococcus aureus.
T1 sequence (Q6GI75 whole entry): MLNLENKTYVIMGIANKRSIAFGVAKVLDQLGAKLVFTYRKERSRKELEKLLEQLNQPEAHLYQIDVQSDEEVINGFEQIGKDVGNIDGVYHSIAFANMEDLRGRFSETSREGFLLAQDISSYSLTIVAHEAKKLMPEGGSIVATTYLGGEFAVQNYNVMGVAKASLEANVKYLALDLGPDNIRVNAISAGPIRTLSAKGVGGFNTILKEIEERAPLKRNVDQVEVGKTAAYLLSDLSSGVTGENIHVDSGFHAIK

[2] = biological target: T2, Enoyl-[acyl-carrier-protein] reductase [NADH] FabI (Escherichia coli K-12, UniProt P0AEK4); test: Evaluated for inhibition of enoyl acyl carrier protein reductase (FabI) in Escherichia coli.
T2 sequence (P0AEK4 whole entry): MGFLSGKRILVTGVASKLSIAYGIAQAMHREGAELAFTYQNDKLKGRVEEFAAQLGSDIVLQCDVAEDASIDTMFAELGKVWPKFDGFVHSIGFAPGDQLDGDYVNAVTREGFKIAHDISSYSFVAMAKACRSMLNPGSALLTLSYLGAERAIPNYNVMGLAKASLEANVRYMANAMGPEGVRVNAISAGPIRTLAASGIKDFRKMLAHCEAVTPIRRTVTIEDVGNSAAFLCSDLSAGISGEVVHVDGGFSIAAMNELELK

[3] = system: Staphylococcus aureus; test: Antibacterial activity against Staphylococcus aureus Oxford.; assay type: functional
[4] = system: Moraxella catarrhalis; test: Antibacterial activity against Moraxella catarrhalis 1502; assay type: functional
[5] = biological target: T2, Enoyl-[acyl-carrier-protein] reductase [NADH] FabI; test: Evaluated for inhibition of enoyl acyl carrier protein reductase (FabI) of Escherichia coli in the presence of NADH using crotonoyl CoA as substrate
Outline: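 Cloned, overexpressed, purified E. coli FabI (usually 60 nM) in 100 mM NaADA pH 6.5, 4% glycerol, 0.25 mM crotonoyl CoA, 50 µM NADH; inhibitor typically 0.01-10 µM. NADH consumption followed at 340 nm, 20 min, 30 °C; initial velocities from tangent at t = 0 of exponential fit; IC50 from 4-parameter fit, mean ± SD of duplicates.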

[6] = biological target: T1, Enoyl-[acyl-carrier-protein] reductase [NADPH] FabI; test: Evaluated for inhibition of enoyl acyl carrier protein reductase (FabI) of Staphylococcus aureus in the presence of NADH using crotonoyl CoA as substrate

Compound	IC50 [1] [µM]	IC50 [2] [µM]	MIC [3] [µg/mL]	MIC [4] [µg/mL]	IC50 [5] [µM]	IC50 [6] [µM]
Cc1ccc(Cn2cnc(-c3cccc(Cl)c3Cl)c2)cc1	> 10					
c1ccc(-c2ccc(Cn3cnc(-c4ccsc4)c3)cc2)cc1	7.66	1.18				
COc1ccc(-c2cn(Cc3ccc(C(F)(F)F)cc3)cn2)cc1	4.07	28.3				
COc1ccc(-c2cn(Cc3ccccc3)cn2)cc1	1.13	5.28	64 (≈ 242 µM)	64 (≈ 242 µM)		
c1ccc(C[C@@H]2COC(c3ccsc3)=N2)cc1	> 100	> 100				
Cc1ccccc1Cn1cnc(-c2ccsc2)c1	36.5	65.4				
Cn1cnc(-c2ccsc2)c1	> 100					
O=[N+]([O-])c1cccc(Cn2cnc(-c3ccsc3)c2)c1	14.7	26.9				
O=C(O)c1cccc(Cn2cnc(-c3ccsc3)c2)c1	> 100	> 100				
c1ccc(C[C@H]2COC(c3ccsc3)=N2)cc1	> 100	> 100				
FC(F)(F)c1ccc(-c2cn(Cc3ccccc3)cn2)cc1	> 100					
Cc1cccc(Cn2cnc(-c3ccsc3)c2)c1	4.24	12.2	> 64	32 (≈ 126 µM)		
COc1ccc(-c2cn(Cc3ccc(C)cc3)cn2)cc1	0.36	3.92	8 (≈ 28.7 µM)	32 (≈ 115 µM)		
Oc1cc(Cl)ccc1Oc1ccc(Cl)cc1Cl [TRICLOSAN]			0.03 (≈ 0.104 µM)	0.06 (≈ 0.207 µM)		

Results, then the molecule that gave them:

IC50 [1] [µM]	IC50 [2] [µM]	MIC [3] [µg/mL]	MIC [4] [µg/mL]	IC50 [5] [µM]	IC50 [6] [µM]	Compound
66.2	> 100					COc1ccc(-c2c[nH]c(Cc3ccc(C)cc3)n2)cc1
50.7	> 100					Cc1ccc(Cc2nc(-c3ccsc3)no2)cc1
> 100	> 100					Cc1ccc(Cc2coc(-c3ccsc3)n2)cc1
51	> 100					Cc1ccc(Cc2noc(-c3ccsc3)n2)cc1
2.03	5.14	> 64	> 64			Nc1ccc(Cn2cnc(-c3ccsc3)c2)cc1
0.25	6.44	8 (≈ 31.5 µM)	32 (≈ 126 µM)			Cc1ccc(Cn2cnc(-c3ccsc3)c2)cc1
1.9	9.4	16 (≈ 59.2 µM)	64 (≈ 237 µM)			COc1ccc(Cn2cnc(-c3ccsc3)c2)cc1
		128 (≈ 503 µM)		13.7	1.24	Cc1ccc(Cn2cnc(-c3cccs3)c2)cc1

From ChEMBL document CHEMBL1133895, “1,4-Disubstituted imidazoles are potential antibacterial agents functioning as inhibitors of enoyl acyl carrier protein reductase (FabI)” (Bioorg Med Chem Lett, 2001)
